SMILES strings stand for the structures. Hit rate of the full screen: of about 330,000 compounds, about 2,000 (0.61%) were called active.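 Rule for the calls: active = inhibition above that plate's mean sample inhibition plus 3 SD (cut at about 26% in these data); inactive = the rest.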 Only a selection was taken, and actives are over-represented in it overall.

The assay is described as follows: ATP-evoked calcium signal inhibitors, parental CHO, primary screen, counter-screen for OX1R antagonist project, cell-based, fluorescence, Fluo-8 calcium dye (AID 463079).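 Note: 0% = ATP-challenged DMSO wells and 100% = DMSO wells without ATP.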 The settings on record: parental CHO-K1, ATP-induced calcium, Fluo-8 fluorescence; at 5.6 µM; hits give high values. The procedure, abridged: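 test system = CHO parental line | reagent = ATP stimulus | measured by = intracellular calcium via Fluo-8 no-wash fluorescent dye | control set = ATP and no-ATP DMSO wells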
On to `CN(c1ccccc1)S(=O)(=O)c1cc(C(=O)N2CCN(c3ncccn3)CC2)ccc1Cl`, for which the inhibition was -18.9% (inactive).
Then `CC[C@]1(C(=O)OC)[C@H]2C(=O)N(Cc3ccccc3)C(=O)[C@H]2[C@H]2CN=C(SCc3ccc(Cl)cc3)N21`, with -19.6% (inactive).
Then `Cc1occc(=O)c1OCc1ccc(F)cc1`, with -7.75% (inactive).
To `COc1cc(/C=C2/SC(=S)N(Cc3ccccc3)C2=O)cc(OC)c1O` belongs 27.6% (inactive).
In the case of `Cc1nc2ccc(NC(=S)N3CCC(C)CC3)cc2nc1C`, the inhibition was -10.7% (inactive).
Then `COc1ccc(N2CCN(c3ccc([N+](=O)[O-])cc3Cl)CC2)cc1`, with 12% (inactive).
Then `CC[C@]1(C(=O)OC)[C@H]2C(=O)N(Cc3ccccc3)C(=O)[C@H]2[C@H]2CN=C(SCc3ccc(C#N)cc3)N21`, with -26.6% (inactive); and `Cc1cccc(NC(=O)c2ccc(S(=O)(=O)N(C)c3ccccc3)cc2)n1`, with -10.9% (inactive).
With `Cn1c(Cc2cccc3ccccc23)nnc1SCC(=O)N1CCN(c2cccc(Cl)c2)CC1`, the inhibition is -6.75% (inactive).
To `CC(C)c1cc(C(N)=O)c(NC(=O)c2cccc(COc3ccc(Br)cc3)c2)s1` belongs -12.5% (inactive); to `COc1ccc(N2CCC(CNC(=S)Nc3c(C)cccc3C)C2)cc1` (configuration not stated), -5.49% (inactive).
For `C=CCOC(=O)C1=C[C@H](c2ccc(Br)cc2)C[C@H](OCCCCO)O1`, the inhibition is -16.9% (inactive).
Then `CSC1=NC2(C)CCCCC2C12C=CC(=O)C=C2` (configuration not stated), with -8.36% (inactive).
Then `Cc1cc(OCCCCOc2ccc(C#N)cc2)ccc1[N+](=O)[O-]`, with 44.9% (active).
To `O=C(O)CN(Cc1ccco1)S(=O)(=O)c1ccccc1` belongs -6.05% (inactive).
Turning to `CC(C)CC(CCc1ccccc1)OS(N)(=O)=O` (configuration not stated), the inhibition is -9.01% (inactive).
Turning to `C=CCSc1nnc(NC(=O)c2ccc(NC(C)=O)cc2)s1`, the inhibition is -14.6% (inactive).
To `Fc1ccc2[nH]c3c(N4CCSCC4)ncnc3c2c1` belongs 58.3% (active); to `COc1cc2c(cc1OC)C(C(=O)NCc1ccco1)C1c3ccccc3CCN1C2=O` (configuration not stated), -23.7% (inactive).
For `CC(=O)N1c2ccc(S(=O)(=O)N3CCCC(C(=O)Nc4cccc(Cl)c4)C3)cc2CC1C` (configuration not stated), the inhibition is -6.72% (inactive).
Then `Cc1cc(N2C(=O)C(O)=C(C(=O)c3ccc(C)o3)C2c2ccc(OCc3ccccc3)cc2)no1` (configuration not stated), with -17.5% (inactive).
To `O=C(CC(O)(C(F)(F)F)C(F)(F)F)Nc1ccc(Cl)c(Cl)c1` belongs 72.5% (active).
Then `Oc1oc(-c2ccccc2Br)nc1/C=N/c1ccccn1`, with 1.24% (inactive); and `Cc1ccc(N(CC(=O)Nc2cc(C)cc(C)c2)S(=O)(=O)c2cccc3nonc23)cc1`, with -11.6% (inactive); and `CCOCc1nnc(NC(=O)CCS(=O)(=O)Cc2ccccc2)s1`, with 3.73% (inactive).
On to `Cc1ccc(C)c(S(=O)(=O)Nc2cccc(-n3cnnn3)c2)c1`, for which the inhibition was -1.77% (inactive).
To `CN(C)S(=O)(=O)N1CCN(c2ccc([N+](=O)[O-])cc2)CC1` belongs 29% (active).
To `Cc1ccccc1S(=O)(=O)N1[C@@H](c2cccc(Cl)c2)C(C(=O)O)=CC[C@H]1c1ccc(Cl)cc1` belongs -5.28% (inactive).
Then `CN(C)C=NC(=O)c1cccn1-c1ncc(C(F)(F)F)cc1Cl`, with 7.02% (inactive); and `c1ccc(-c2cc3c(NCC4COc5ccccc5O4)ncnc3s2)cc1` (configuration not stated), with 2.37% (inactive).
Take `O=C(CNC(=O)C(c1ccccc1)c1ccccc1)N/N=C\c1ccc2c(c1)OCO2`: the inhibition was 2.64% (inactive).
To `CCC(C(=O)OCC(=O)Nc1ccc(C(=O)Nc2ccc(OC)cc2)cc1)c1ccccc1` (configuration not stated) belongs 2.63% (inactive); to `O=C(O)/C=C/c1ccc(OCCCF)cc1`, -5.89% (inactive); to `O=C(NCCc1ccc(Cl)cc1Cl)c1cc([N+](=O)[O-])c[nH]c1=O`, 26.2% (active).
Then `CCOC(=O)C1CCCN(C(=O)c2cccc(S(=O)(=O)N3CCOCC3)c2)C1` (configuration not stated), with -2.51% (inactive); and `CCCCSc1nnc2c(n1)OC=Nc1ccccc1-2`, with -1.35% (inactive).
Then `CCS(=O)(=O)c1ccc(O)c(NC(=O)COc2ccc(Cl)cc2)c1`, with -4.26% (inactive); and `Cc1cc(C)c(C)c(S(=O)(=O)Nc2cccnc2)c1C`, with -11.2% (inactive).
Consider `COc1ccc(NS(=O)(=O)c2ccc(NC(=O)c3ccc(N(C)S(C)(=O)=O)cc3)cc2)cc1`, for which the inhibition is 31.2% (active).
With `Cc1nc2nc(CSc3nc4ccccc4s3)cc(=O)n2[nH]1`, the inhibition is -18.4% (inactive).
As to `Cc1cc(OC(=O)c2ccc(Cl)cc2)cc(=O)n1C`, the inhibition was -3.96% (inactive).
Then `CCCC(C)C(=O)OCC(=O)Nc1c(Br)cc(C)cc1Br` (configuration not stated), with -8.47% (inactive); and `CCOC(=O)C1=C(c2ccccc2)N=C2SCC(=O)N2C1c1ccc(O)c(OC)c1` (configuration not stated), with -27.1% (inactive); and `Cn1nccc1C(=O)NC1CCCc2c1cnn2-c1ccc(F)cc1F` (configuration not stated), with 45.4% (active).
To `Cc1ccc(-c2cccc([C@H]3[C@@H]4C=CC[C@@H](C)[C@@H]4C(=O)N3Cc3ccccc3)c2)cc1` belongs -46.9% (inactive).
In the case of `C/C(=N\NC(=O)Cc1ccccc1[N+](=O)[O-])c1cccnc1`, the inhibition is -2.78% (inactive).
Then `O=[N+]([O-])c1c(NCCO)cc(Sc2nc3ccccc3s2)c2nonc12`, with 77.3% (active); and `CC(=O)c1c(C)n(-c2ccc(N(C)C)cc2)c2ccc(OCC(N)=O)cc12`, with -2.26% (inactive).
Then `CC[C@]12c3[nH]c4cc(CCC(=O)N(C)C)ccc4c3CCN1C(=O)[C@@H](CC(=O)NCCCN(C)C)C[C@@H]2C(=O)N1CCN(C(=O)c2ccco2)CC1`, with -12.2% (inactive); and `C[C@@H](NC(=O)OC(C)(C)C)c1nnc(S(=O)(=O)Cc2ccccc2)o1`, with 51.1% (active); and `COCCN(C(=O)CCC(=O)Nc1nccs1)C(C(=O)NCCC(C)C)c1ccc(F)cc1` (configuration not stated), with -13% (inactive).
As to `CCOc1ccc(C(=O)Nc2cccc(-c3ccc4nncn4n3)c2)cc1`, the inhibition was -7.65% (inactive).
To `CCC(=O)N1CCN(c2ccccc2NC(=O)COc2cccc(C)c2C)CC1` belongs -26.9% (inactive); to `Cc1nc(CNS(=O)(=O)c2cc([N+](=O)[O-])ccc2C)cs1`, -14.4% (inactive); to `COc1ccccc1Oc1ccc(S(=O)(=O)Nc2cccnc2)cc1`, 36.9% (active).
With `Cc1cc(OCC(=O)NC2CCN(C)CC2)ccc1[N+](=O)[O-]`, the inhibition was -4.54% (inactive).
To `CC[C@]12c3[nH]c4ccc(Cl)cc4c3CCN1C(=O)[C@@H](CC(=O)NCCCOC)C[C@@H]2C(=O)N1CCN(C(=O)C2CC2)CC1` belongs -12.5% (inactive).

Source of the values: PubChem BioAssay AID463079 (The Scripps Research Institute Molecular Screening Center, 2010).
